Measurements from different studies.
Compare with care: the assays were run in different laboratories.
Adora1: Adenosine receptor A1 (Adora1, Rattus norvegicus, UniProt P25099)
HRH1: Histamine H1 receptor (HRH1, Homo sapiens, UniProt P35367)

For `NC(=O)CCNC(=S)NCCCC[C@H](NS(=O)(=O)c1cccc(F)c1)C(=O)N[C@@H](Cc1c[nH]c2ccccc12)C(=O)NC1CCC1`, the Ki was 3.3 µM (NAD-dependent protein deacylase sirtuin-5, mitochondrial (SIRT5, Homo sapiens, UniProt Q9NXA8); enzyme activity, inhibitor).
`CCCCN1CCCn2c1nc1c2c(=O)n(C)c(=O)n1C` has a Ki of 4.32 µM (Adora1; ligand displacement, radioligand; cell membranes).
`CCCCN1CCC(COC(=O)c2ccc(N)c(OCF)c2)CC1` has a Ki of > 10 µM (Muscarinic acetylcholine receptor M4 (CHRM4, Homo sapiens, UniProt P08173); cell-free assay, radioligand).
With `CN1CCN(c2ccc(-c3ccnn3-c3ccc(S(N)(=O)=O)cc3)cc2)CC1` the Ki was 0.288 µM (Carbonic anhydrase 9 (CA9, Homo sapiens, UniProt Q16790); enzyme activity, inhibitor).
With `C#CCN1CCCn2c1nc1c2c(=O)n(C)c(=O)n1C` the Ki was ≥ 25 µM (Adora1; ligand displacement, radioligand; cell membranes).
With `Nc1nc2ncc(CNc3ccc(C(=O)N[C@@H](CCC(=O)O)C(=O)O)cc3)nc2c(=O)[nH]1` the Ki was 0.59 µM (Proton-coupled folate transporter (Homo sapiens, UniProt Q96NT5); transporter uptake, inhibitor, radiometric; pH 5.5).
`CN1CCC(C2c3ccccc3C=Cc3ccccc32)CC1` has a Ki of 0.000501 µM (HRH1; cell-free assay, radioligand).
`CCCCCN1CCCn2c1nc1c2c(=O)n(C)c(=O)n1C` has a Ki of 3.16 µM (Adora1; ligand displacement, radioligand; cell membranes).
With `CN(C)c1ccc(/C=C/C=C2\CCc3ccc(OCCCN4CCCCC4)cc3C2=O)cc1` the Ki was 1.97 µM (HRH1; ligand displacement, radioligand; cell membranes).
`CC(C)[C@@H](CC[C@@H](C)[C@H]1CC[C@H]2[C@@H]3[C@H](O)C[C@H]4C[C@@H](NCCCNCCCCNCCCN)CC[C@]4(C)[C@H]3CC[C@]12C)OS(=O)(=O)O` gave a Ki of 6 µM (Tyrosine-protein phosphatase non-receptor type 2 (PTPN2, Homo sapiens, UniProt P17706); enzyme activity, inhibitor).
The Ki of `CCn1c(-c2nc3cc(C(=O)N4CCC[C@@H](N)C4)cc(OC)c3n2C)cc2cccnc21` is reported as 16 µM (Protein-arginine deiminase type-4 (PADI4, Homo sapiens, UniProt Q9UM07); enzyme activity, inhibitor).
With `CN(C)c1ccc(/C=C2\CCc3cc(OCc4ccc(OCCCN5CCCCC5)cc4)ccc3C2=O)cc1` the Ki was 1.77 µM (HRH1; ligand displacement, radioligand; cell membranes).
